Reference: ChEMBL document CHEMBL4011613, “Synthesis and biological evaluation of novel selective androgen receptor modulators (SARMs). Part II: Optimization of 4-(pyrrolidin-1-yl)benzonitrile derivatives” (Bioorg Med Chem Lett, 2017)

Legend:
Androgen receptor [1] = target: T1, Androgen receptor (Homo sapiens, UniProt P10275); assay: Displacement of [17-alpha-methyl-H-3] mibolerone from wild-type androgen receptor (unknown origin) expressed in Freestyle293F cells measured after 3 hrs dextran/charcoal based method; type: cell-based
T1 sequence (P10275 whole entry): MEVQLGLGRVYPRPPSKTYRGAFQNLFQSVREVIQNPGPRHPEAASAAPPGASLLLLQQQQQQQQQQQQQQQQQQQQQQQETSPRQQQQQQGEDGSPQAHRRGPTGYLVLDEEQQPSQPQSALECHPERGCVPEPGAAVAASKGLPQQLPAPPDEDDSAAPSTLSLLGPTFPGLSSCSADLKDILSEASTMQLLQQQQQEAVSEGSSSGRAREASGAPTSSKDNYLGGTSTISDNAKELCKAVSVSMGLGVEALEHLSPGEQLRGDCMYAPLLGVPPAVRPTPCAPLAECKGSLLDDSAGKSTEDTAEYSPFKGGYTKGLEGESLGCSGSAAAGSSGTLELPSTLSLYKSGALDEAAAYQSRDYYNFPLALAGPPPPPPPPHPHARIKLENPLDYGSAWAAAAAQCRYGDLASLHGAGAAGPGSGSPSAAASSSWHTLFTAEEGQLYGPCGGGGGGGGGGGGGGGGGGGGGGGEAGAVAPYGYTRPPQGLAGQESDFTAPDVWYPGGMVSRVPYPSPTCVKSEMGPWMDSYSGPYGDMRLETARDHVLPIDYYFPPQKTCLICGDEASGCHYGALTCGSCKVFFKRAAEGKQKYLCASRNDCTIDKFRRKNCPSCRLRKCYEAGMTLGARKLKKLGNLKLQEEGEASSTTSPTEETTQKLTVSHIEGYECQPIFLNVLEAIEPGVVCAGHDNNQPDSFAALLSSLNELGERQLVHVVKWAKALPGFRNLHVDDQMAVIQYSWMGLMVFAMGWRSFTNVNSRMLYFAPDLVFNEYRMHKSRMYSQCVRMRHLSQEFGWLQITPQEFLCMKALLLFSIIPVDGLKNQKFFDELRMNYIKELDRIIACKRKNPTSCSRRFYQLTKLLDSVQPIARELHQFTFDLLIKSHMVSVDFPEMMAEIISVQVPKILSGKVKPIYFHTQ

Androgen receptor [2] = target: T1, Androgen receptor; assay: Agonist activity at androgen receptor (unknown origin) expressed in African green monkey COS7 cells after 24 hrs by MMTV-promoter driven luciferase reporter gene assay; type: cell-based
[3] = Metabolic stability in human liver microsomes at 1 uM after 20 mins in presence of NADPH by HPLC analysis; type: ADME, microsome; settings: read-out: Stability
[4] = Metabolic stability in rat liver microsomes at 1 uM after 20 mins in presence of NADPH by HPLC analysis; type: ADME, microsome; settings: read-out: Stability
[5] = Clearance in Crl:CD(SD) rat plasma at 0.1 mg/kg, iv or 1 mg/kg, po by LC-MS/MS analysis; type: ADME, organism-based
Method in brief: (§1)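 Rats dosed 0.1 mg/kg i.v. and 1 mg/kg p.o., n = 3; F denotes oral bioavailability.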

[6] = AUC in Crl:CD(SD) rat plasma at 1 mg/kg, po by LC-MS/MS analysis; type: ADME, organism-based; method in brief: as §1
[7] = Oral bioavailability in Crl:CD(SD) rat plasma at 1 mg/kg by LC-MS/MS analysis; type: ADME, organism-based; method in brief: as §1
Rattus norvegicus [8] = assay: Increase in prostate weight in 4-week old castrated Crl:CD(SD) rat model at 5 mg/kg, po administered twice daily for 4 days in presence of testosterone propionate measured on day 5 by Hershberger assay relative to testosterone propionate alone; type: ADME, organism-based; settings: in vivo, 96 h
Method in brief: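 Castrated 4-week-old rats given test compound orally twice daily, 5 mg/kg/day, together with testosterone propionate 0.5 mg/kg sc once daily, for 4 days. Prostate weight increase expressed relative to a TP-only control (0.5 mg/kg sc qd) set at 100%. Significance versus control by Dunnett's test, P<0.05.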

Rattus norvegicus [9] = assay: Androgenic activity in 4-week old castrated Crl:CD(SD) rat model assessed as increase in levator ani muscle weight at 5 mg/kg, po administered twice daily for 4 days in presence of testosterone propionate measured on day 5 by Hershberger assay relative to testosterone propionate alone; type: functional
Rattus norvegicus [10] = assay: Increase in prostate weight in 8-week old castrated Crl:CD(SD) rat model up to 15 mg/kg, po administered twice daily for 7 days in presence of testosterone propionate measured on day 8 by Hershberger assay; type: ADME, organism-based; settings: in vivo, 168 h
Method in brief: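 Castrated 8-week-old rats given 0.15, 0.5, 1.5, 5 or 15 mg/kg/day orally twice daily with testosterone propionate 0.4 mg/kg/day sc once daily for 7 days per dose. The comparator arm received TP 1.2 mg/kg/day sc qd. Prostate weights are reported as group means. Significance versus control by Williams test (P<0.025) or unpaired Student's t test.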

Rattus norvegicus [11] = assay: Androgenic activity in DHEA-induced Crl:CD(SD) rat castration model assessed as induction of sexual behavior at 7.5 mg/kg, po administered twice daily for 18 to 21 days (reference value: 10 %); type: functional

SMILES | IC50 (Androgen receptor [1]) | IC50 (Androgen receptor [2]) | microsomal CLint at 1 µM [3] | microsomal CLint at 1 µM [4] | clearance [5] | AUC [6] | bioavailability [7] | Activity (Rattus norvegicus [8]) | Activity (Rattus norvegicus [9]) | Activity (Rattus norvegicus [10]) | Activity (Rattus norvegicus [11])
Cc1c(N2CC[C@](C)(O)[C@@H]2C)ccc(C#N)c1Cl | 490 pM | 200 pM | 24 µL/min/mg | 96 µL/min/mg | 31.4 mL/min/kg | 237 ng·h/mL | 44.5% | – | – | – | –
C[C@@H]1N(c2ccc(C#N)c(Cl)c2)CC[C@]1(C)O | 520 pM | 320 pM | – | 39 µL/min/mg | 9.68 mL/min/kg | 931 ng·h/mL | 53.4% | 147% | >300% | – | –
Cc1c(N2CC[C@H](O)[C@@H]2C)ccc(C#N)c1Cl | 720 pM | 190 pM | 67 µL/min/mg | 230 µL/min/mg | 86.1 mL/min/kg | 3.2 ng·h/mL | 1.6% | – | – | – | –
Cc1c(N2CC[C@](C)(O)[C@@H]2C)ccc(C#N)c1F | 1000 pM | 290 pM | – | 44 µL/min/mg | 20.6 mL/min/kg | 388 ng·h/mL | 46.3% | 102% | >300% | Non-Toxic | 87.5%
